Screening results: PubChem, Sanford-Burnham Center for Chemical Genomics
Apaf1 activ: human Apaf-1 activation; O14727; activity change, negative = activation, % at 20 µM; Apaf-1 apoptosome caspase-3 activation, DEVD-Rh110 fluorescence; hits give low values; AID 489031; actives 0.31% (n = 330,000);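 active means activity change at or below -40% at 20 µM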
Target sequence (O14727 whole entry, looked up): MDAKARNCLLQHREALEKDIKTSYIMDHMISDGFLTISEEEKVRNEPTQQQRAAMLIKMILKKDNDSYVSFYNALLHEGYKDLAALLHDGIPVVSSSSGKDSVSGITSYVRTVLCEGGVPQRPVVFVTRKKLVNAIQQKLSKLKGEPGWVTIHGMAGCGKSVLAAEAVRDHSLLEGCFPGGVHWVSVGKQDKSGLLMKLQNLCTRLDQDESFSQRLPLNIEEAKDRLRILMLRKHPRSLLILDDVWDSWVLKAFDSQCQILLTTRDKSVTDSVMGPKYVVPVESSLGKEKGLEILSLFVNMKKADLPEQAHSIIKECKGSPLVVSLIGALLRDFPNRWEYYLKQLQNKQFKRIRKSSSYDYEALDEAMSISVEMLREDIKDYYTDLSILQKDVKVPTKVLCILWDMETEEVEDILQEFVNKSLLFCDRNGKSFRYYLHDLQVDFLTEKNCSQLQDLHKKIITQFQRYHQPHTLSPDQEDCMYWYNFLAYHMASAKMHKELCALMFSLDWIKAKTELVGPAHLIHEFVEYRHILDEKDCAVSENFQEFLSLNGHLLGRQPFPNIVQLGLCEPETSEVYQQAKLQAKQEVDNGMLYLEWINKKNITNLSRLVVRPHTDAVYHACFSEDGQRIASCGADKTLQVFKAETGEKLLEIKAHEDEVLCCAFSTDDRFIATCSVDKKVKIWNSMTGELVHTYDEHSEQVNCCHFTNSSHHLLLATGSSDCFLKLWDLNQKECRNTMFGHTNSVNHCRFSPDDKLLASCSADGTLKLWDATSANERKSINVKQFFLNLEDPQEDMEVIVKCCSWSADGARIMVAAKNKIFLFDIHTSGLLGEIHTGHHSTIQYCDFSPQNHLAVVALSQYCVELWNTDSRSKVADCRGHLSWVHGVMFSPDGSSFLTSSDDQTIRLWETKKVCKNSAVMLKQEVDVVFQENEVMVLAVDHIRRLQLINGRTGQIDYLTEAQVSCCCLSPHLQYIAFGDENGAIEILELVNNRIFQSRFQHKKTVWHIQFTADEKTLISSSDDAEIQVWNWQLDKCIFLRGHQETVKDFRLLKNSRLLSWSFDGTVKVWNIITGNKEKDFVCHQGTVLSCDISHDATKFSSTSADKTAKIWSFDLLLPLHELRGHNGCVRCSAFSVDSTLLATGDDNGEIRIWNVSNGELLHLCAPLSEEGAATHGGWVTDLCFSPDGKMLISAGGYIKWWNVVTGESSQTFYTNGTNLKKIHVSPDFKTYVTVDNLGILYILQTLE
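System: Reconstituted apoptosome of Apaf-1, cytochrome c, caspase-9, procaspase-3 | Reagent: dATP, cytochrome c, and (Z-DEVD)2-Rh110 caspase-3 substrate | Times: 30 min compound preincubation and 50 min reaction, both room temperature | Detection: Caspase-3-released Rh110 fluorescence, 540 nm emission, 480 nm excitation | Measure: Caspase-3 activity via Apaf-1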
Rh110 act interf: interferes with Rh110 fluorescence, flagging false Apaf-1 activators | shares compounds with Apaf1 activ | Rh110 fluorescence interference, quenched caspase reaction, Ex480/Em540 | fluorescence interference (activity change), % at 20 µM, hits read low | 980 tested, under 10 active | AID 504616;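 active means mean activity change at or below -40% when tested at 20 µM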
Apaf-1 act conf2: confirmation of human Apaf-1 activators | shares compounds with Apaf1 activ | reconstituted apoptosome caspase-3 activity, DEVD-Rh110 fluorescence; hits give low values | activity change, negative = activation, % at 20 µM | actives 5% (n = 980) | AID 504617;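 active means mean activity change at or below -40%, meaning activation of 40% or more, at 20 µM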
An asterisk follows results filed as active; · = no result given. A selection follows.

SMILES	Apaf1 activ	Rh110 act interf	Apaf-1 act conf2
CN1CCN(S(=O)(=O)c2cccc(C(=O)Nc3cc(C(F)(F)F)ccc3N3CCCCC3)c2)CC1	40	·	·
NC1=Nc2cccc3cccc1c23	67	·	·
CN1CCN(c2ccc(-c3cccc(NC(=O)COc4ccccc4)c3)nn2)CC1	47	·	·
O=C(CO/N=C/c1ccc(OC(F)F)cc1)NC1CCCC1	-453*	2	11
CN1Cc2c(N3CCOCC3)nc3sc(C(=O)c4ccc(Br)cc4)c(N)c3c2CC1(C)C	56	·	·
CN(C1=C(NC(=O)c2ccccc2)C(=O)c2ccccc2C1=O)C1CCS(=O)(=O)C1 (stereo not given)	88	·	·
C#CCOCCOCCOCCNc1nc(N2CCN(C(=O)CCCCCCCCCCNC(=O)Cn3cc(C[C@@H](C)O)nn3)CC2)nc(N2CCN(C(=O)CCCCCCCCCCNC(=O)[C@@H](CCC(=O)O)n3cc(CCCCCN)nn3)CC2)n1	52	·	·
CCCCC(CCC(=O)Nc1cc([N+](=O)[O-])ccc1O)C(=O)O (stereo not given)	-227*	11	20
CC[C@@H](C)[C@@H]1CN([C@@H](C)CN2CCC[C@H]2CN2C(N)=NC[C@H]2CC(C)C)C(=N)N1CCc1ccc(Cl)c(Cl)c1	52	·	·
CCC(C)Sc1ccc(-c2nc3cnccn3c2NC2CCCCC2)cc1 (stereo not given)	45	·	·
O=C(Cc1cc(=O)[nH][nH]1)N/N=C/c1c(Cl)cccc1Cl	64	·	·
CCOC(=O)c1c(NC(=O)c2ccc(C)cc2)sc2c1CC(C)(C)NC2(C)C	54	·	·
COc1ccc(CN(CCN(C)C)c2ccccn2)cc1	3	·	·
COCCCC1CCN(Cc2nc(-c3ccccc3)no2)CC1	-51*	7	11
COc1ccc(-c2noc(-c3ccccc3C(=O)NCc3ccco3)n2)cc1OC	-324*	4	-4
Cc1cccc(NC(=O)c2ccccc2OCC(=O)N2CCOCC2)c1C	-546*	20	14
CCOc1ccccc1N(CC(=O)Nc1ccc(S(=O)(=O)N2CCOCC2)cc1)S(=O)(=O)c1ccc(Cl)cc1	-68*	-1	10
COCCN(C(=O)CSc1nc(N)cc(=O)[nH]1)c1c(N)n(Cc2ccccc2)c(=O)[nH]c1=O	45	·	·
COc1ccc(-c2cc(=O)oc3cc(OCC(=O)Nc4ccc(CCO)cc4)ccc23)cc1	-55*	0	-20
COc1cc2sc(-c3ccccc3OC)c(-c3ccc(OCCN4CCCCC4)cc3)c2cc1OC	66	·	·
COc1cc(C#Cc2c(-c3cncn3C)n(C)c3ccc(-c4cnc(OC)nc4)cc23)cc(OC)c1	42	·	·
O=C1C(NS(=O)(=O)c2cccs2)=C(N2CCN(Cc3ccccc3)CC2)C(=O)c2ccccc21	51	·	·
CN1CCc2cccc3c2[C@H]1Cc1ccc(O)c(O)c1-3	42	·	·
COC(CNC(=S)Nc1ccc([N+](=O)[O-])cc1)OC	-58*	8	3
CCOC(=O)Nc1ccc(NCc2ccc(F)cc2)nc1N	96	·	·
SMILES	Apaf1 activ	Rh110 act interf	Apaf-1 act conf2
Cc1cc(C)cc(Oc2coc3cc(OC(=O)c4cccs4)ccc3c2=O)c1	-560*	10	12
C=C(C)Cn1c(NCCOC)nc2c1c(=O)[nH]c(=O)n2C	-40*	1	4
CC(C)C[C@@H]1CN=C(N)N1C[C@@H]1CCCN1C[C@@H](C(C)C)N1C[C@@H](Cc2ccccc2)N(CCc2ccc(Cl)c(Cl)c2)C1=N	63	·	·
Nc1ccc(C(=O)N/N=C/c2cccc(Oc3ccccc3)c2)cc1	-64*	-4	14
Cc1oc2cc(OCC(=O)O)ccc2c(=O)c1Oc1ccccc1	-100*	4	12
Cc1ccc(CN2CC(C(=O)N3CCN(S(=O)(=O)c4ccc(C)cc4C)CC3)CC2=O)cc1 (stereo not given)	48	·	·
C#CCOCCOCCOCCNc1nc(N2CCOCC2)nc(N2CCN(C(=O)CCCCCCCCCCNC(=O)[C@H](CO)n3cc(CCCCCN)nn3)CC2)n1	44	·	·
O=S(=O)(Nc1ccc(O)c2ccccc12)c1ccc(Br)cc1	57	·	·
Cc1cccc(C)c1NC(=O)CN1CCN(CCCC(c2ccc(F)cc2)c2ccc(F)cc2)CC1	51	·	·
COc1cccc(-c2sc3ccc(OC)cc3c2-c2ccc(OCCN3CCCC3)cc2)c1	70	·	·
CCOc1cc(C(c2c(C)[nH][nH]c2=O)c2c(C)[nH][nH]c2=O)ccc1OS(=O)(=O)c1ccc(C)cc1	41	·	·
Cc1cc2oc3cc(NCCC4CCCN4C)ccc3c(=O)c2cc1C (stereo not given)	44	·	·
CC(C)NC1=C(Cl)C(=O)c2ccccc2C1=O	63	·	·
COc1ccc(Cn2c(SCc3ccccc3C)nc3cc(OC)c(OC)cc3c2=N)cc1	70	·	·
O=C(Nc1ccc2nsnc2c1)N1CCCCC1	73	·	·
CCO/C=C1/C(=O)N(C)C(=O)c2cc(OC)ccc21	47	·	·
O=C1CCCC/C1=C\Nc1ccc(Cl)cn1	-73*	9	17
COC(=O)c1ccc(NC(=O)c2ccc(NC(=O)c3ccco3)cc2)cc1	44	·	·
CC(C)N(C(=O)Nc1ccc2nsnc2c1)C(C)C	97	·	·
Cc1ccc(N(CC(=O)N/N=C/c2ccc(OC3CSC3)cc2)S(=O)(=O)c2ccccc2)c(C)c1	63	·	·
CCOC(=O)c1c(NC(=O)c2ccno2)c2cc([N+](=O)[O-])ccc2n1C	-45*	9	5
O=C(O)c1cc(O)c2c(c1)[C@H]([C@H]1c3cc(C(=O)O)cc(O)c3C(=O)c3c(O[C@@H]4O[C@H](CO)[C@@H](O)[C@H](O)[C@H]4O)cccc31)c1cccc(OC3O[C@H](CO)[C@@H](O)[C@H](O)[C@H]3O)c1C2=O (stereo not given in full)	89	·	·
O=C(NC(C(=O)N/N=C/c1cc([N+](=O)[O-])ccc1O)c1n[nH]c(=O)c2ccccc12)c1ccccc1 (stereo not given)	-439*	·	·
Cc1coc2c1C(=O)C(=O)c1c-2ccc2c1CCCC2(C)C	77	·	·
COc1ccc(CNC(=O)c2c(N)n(CCCN3CCOCC3)c3nc4ccccc4nc23)cc1	87	·	·
SMILES	Apaf1 activ	Rh110 act interf	Apaf-1 act conf2
Cc1c(C)n(CC(O)CN2CCN(C)CC2)c2ccccc12 (stereo not given)	-67*	8	18
C=CC(=O)Nc1ccc(N(C)c2ccnc(Nc3ccc(N4CCN(C)CC4)cc3)n2)cc1	62	·	·
COc1ccc(/C=N/NC(=O)c2ccc(CSc3nncn3C)cc2)cc1OC	-192*	3	-1
CCN(CC)CCn1c(SCC(=O)Nc2ccc3c(c2)CCC3)nc2ccccc2c1=O	51	·	·
CCOC(=O)c1c(NC(=O)c2ccco2)n(C2CCCCC2)c2nc3ccccc3nc12	88	·	·
CCc1ccc(S(=O)(=O)Nc2cc(SCC(=O)O)c(O)c3ccccc23)cc1	71	·	·
CCCCCCCCCCCCN1[C@@H](CC(=O)O)c2cc(C(F)(F)F)ccc2S1(=O)=O	41	·	·
O=C1C(=O)N(c2nccs2)C(c2ccccc2F)/C1=C(\O)c1ccc2c(c1)OCCO2 (stereo not given)	-40*	13	20
O=C(CCS(=O)(=O)c1ccc(Br)cc1)N1CCCCCC1	-283*	·	·
COc1ccccc1NS(=O)(=O)c1cccc(C(=O)N2CCN(C/C=C/c3ccccc3)CC2)c1	46	·	·
Cn1c(SCC(=O)NNC(=O)c2ccccc2)nnc1C(F)(F)F	-97*	-2	8
O=C(Nc1ncn[nH]1)c1c(Cl)ccc(Cl)c1Cl	-47*	-3	10
